Test results taken from ChEMBL document CHEMBL2439985, “Multifunctional cyclic D,L-α-peptide architectures stimulate non-insulin dependent glucose uptake in skeletal muscle cells and protect them against oxidative stress” (J Med Chem, 2013).
Activity calls are given as the source filed them. The calls are words filed in the database; no cut-off is given here.

Legend:
[1] = Antioxidant activity assessed as inhibition of H2O2-induced hydroxyl radical formation by EPR spectroscopic analysis in presence of Fe2+; format: functional
In short: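 Hydroxyl radicals came from a Fenton reaction: H2O2 (10 mM), FeSO4·7H2O (10 mM) and DMPO spin trap (40 mM), with peptide at 1−1000 μM. Samples were diluted in 15 mM phosphate buffer, pH 7.4, and read immediately by EPR. The spin-adduct signal was integrated.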

[2] = Antioxidant activity assessed as inhibition of H2O2-induced ROS production by DCFH assay; format: functional
In short: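 DCFH oxidation assay: H2O2 (0.5 mM) was incubated with DCFH with or without the test agent, and the DCF formed was read fluorometrically. Free His and Trolox served as controls.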

[3] = Induction of self-assembly of the compound in DMSO at 1 uM by fluorescence spectroscopic analysis; format: physicochemical
In short: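 Self-assembly of NBD-labelled peptide (1 μM) in 1:1 DMSO/MES (25 mM, pH 6.6) was followed as fluorescence decrease over time.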

[4] = Cellular uptake in intracellular vesicle of rat L6 cells at 10 uM after 4 hrs by WGA/Hoechst staining-based confocal fluorescent microscopic analysis; format: ADME, cell-based; conditions: l6, 4 h
In short: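 Live L6 myotubes on glass-bottom dishes were given NBD-labelled peptide (10 μM) for 4 h in medium with 1% FBS, then washed. Nuclei were stained with Hoechst and membranes with Alexa Fluor-WGA. Imaging was by confocal microscopy at 37 °C.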

[5] = test system: L6; experiment: Cytoprotective activity in rat L6 cells assessed as increase in glucose oxidase-reduced cell survival at 2 mM incubated for 30 mins prior to glucose oxidase challenge measured after 5 hrs by MTT assay in presence of 23.5 mM D-glucose; format: functional, cell-based
In short: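 L6 myotubes were kept 7 days in 23.5 mM glucose. They were pretreated with peptide (25 μM, 12 h) or ALA (2 mM, 30 min), vehicle 0.1% DMSO, at 37 °C. Glucose oxidase (50 mU mL−1) was then added for 5 h to generate H2O2. Viability was read by MTT.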

[6] = test system: L6; experiment: Antihyperglycemic activity in rat L6 cells assessed as increase in [3H]dGlc uptake at 2 mM after 30 mins by liquid scintillation counting analysis; format: functional, cell-based
In short: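 Differentiated L6 myotubes were preincubated 24 h in αMEM with 2% FCS and 5.5 or 23.5 mM D-glucose, then switched to FCS-free medium with 0.5% BSA 4 h before the assay. Peptide was given for 12 h or ALA for 30 min, vehicle 0.1% DMSO. After PBS rinses, cells took up 0.1 mM dGlc plus [3H]dGlc (1.3 μCi mL−1) for 5 min at room temperature. Cells were lysed in 0.1% SDS and counted by scintillation. Uptake is expressed as % of the DMSO basal rate.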

[7] = biological target: T1, Solute carrier family 2, facilitated glucose transporter member 1 (Homo sapiens) (UniProt P11166); experiment: Induction of human myc epitope-tagged GLUT1 translocation to plasma membrane overexpressed in rat L6 cells at 2 mM after 30 mins by immunocolorimetric analysis in presence of 23.5 mM D-glucose; format: cell-based
T1 sequence (whole entry): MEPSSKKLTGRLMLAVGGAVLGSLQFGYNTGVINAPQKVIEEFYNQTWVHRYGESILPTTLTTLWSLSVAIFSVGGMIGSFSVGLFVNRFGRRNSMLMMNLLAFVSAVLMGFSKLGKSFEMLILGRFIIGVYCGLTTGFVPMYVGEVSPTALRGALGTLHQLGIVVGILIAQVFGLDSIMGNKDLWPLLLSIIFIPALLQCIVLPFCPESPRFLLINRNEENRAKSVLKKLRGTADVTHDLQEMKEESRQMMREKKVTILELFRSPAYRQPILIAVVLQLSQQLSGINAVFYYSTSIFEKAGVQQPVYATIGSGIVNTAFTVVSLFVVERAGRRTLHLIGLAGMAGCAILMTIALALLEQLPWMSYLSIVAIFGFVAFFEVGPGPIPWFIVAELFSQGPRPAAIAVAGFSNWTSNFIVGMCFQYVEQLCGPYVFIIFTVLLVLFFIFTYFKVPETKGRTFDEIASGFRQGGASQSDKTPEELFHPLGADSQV
In short: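 L6 myotubes overexpressing GLUT1myc or GLUT4myc were held 9 h in serum-free αMEM with 0.5% BSA and 23.5 mM glucose. They received peptide (25 μM) or 0.1% DMSO over the last 8 h, and insulin (100 nM) or ALA (2 mM) over the last 30 min. Live cells were labelled with anti-c-Myc (1:200) and fixed in 3% formaldehyde. HRP anti-rabbit IgG (1:2000) and OPD were added, and absorbance was read at 492 nm.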

[8] = test system: L6; experiment: Effect on human myc epitope-tagged total GLUT4 level overexpressed in rat L6 cells at 2 mM after 30 mins by Western blotting analysis; format: functional, cell-based
In short: (§1)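 Whole-cell lysates of GLUT1myc- or GLUT4myc-overexpressing L6 myotubes were made after the same treatments as in the surface assay. Western blots were run for total transporter content.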

[9] = test system: L6; experiment: Effect on total GLUT1 level in rat L6 cells at 2 mM after 30 mins by Western blotting analysis; format: functional, cell-based
[10] = test system: L6; experiment: Antihyperglycemic activity in rat L6 cells assessed as increase in [3H]dGlc uptake at 25 uM after 30 mins by liquid scintillation counting analysis; format: functional, cell-based
[11] = test system: L6; experiment: Antiapoptotic activity in rat L6 cells assessed as suppression of 23.5 mM D-glucose-induced JNK-54 phosphorylation at 2 mM after 30 mins by Western blot analysis; format: functional, cell-based
[12] = test system: L6; experiment: Antioxidant activity in rat L6 cells assessed as trolox equivalents of ABTS free radical scavenging activity at 2 mM after 2 hrs by ELISA reader analysis in presence of 23.5 mM D-glucose; format: functional, cell-based
In short: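 L6 myotubes in αMEM with 2% FCS and 5.5 or 23.5 mM glucose were treated with peptide (25 μM, 12 h) or ALA (2 mM, 2 h), vehicle 0.1% DMSO. Cells were lysed (Tris pH 7.5, NaCl, NP-40) through three freeze-thaw cycles and centrifuged. Lysates were assayed for metmyoglobin/H2O2-driven ABTS•+ formation. Results are Trolox equivalents per mg protein from a Trolox standard curve, with protein by Bradford.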

[13] = test system: L6; experiment: Effect on total GLUT4 level in rat L6 cells at 2 mM after 30 mins by Western blotting analysis; format: functional, cell-based
[14] = test system: L6; experiment: Effect on human myc epitope-tagged total GLUT1 level overexpressed in rat L6 cells at 2 mM after 30 mins by Western blotting analysis; format: functional, cell-based; in short: as §1
[15] = test system: L6; experiment: Antiapoptotic activity in rat L6 cells assessed as suppression of 23.5 mM D-glucose-induced JNK-46 phosphorylation at 2 mM after 30 mins by Western blot analysis; format: functional, cell-based

Compound	EC50 [1]	EC50 [2]	Activity [3]	Drug uptake [4]	Activity [5]	Activity [6]	Activity [7]	Activity [8]	Activity [9]	Activity [10]	Activity [11]	Activity [12]	Activity [13]	Activity [14]	Activity [15]
N[C@@H](Cc1c[nH]cn1)C(=O)O [HISTIDINE]	100 µM	6 µM													
O=C1N[C@H](CCCCNc2ccc([N+](=O)[O-])c3nonc23)C(=O)N[C@@H](Cc2c[nH]cn2)C(=O)N[C@H](Cc2c[nH]c3ccccc23)C(=O)N[C@@H](Cc2c[nH]c3ccccc23)C(=O)N[C@H](Cc2c[nH]cn2)C(=O)N[C@@H](Cc2c[nH]cn2)C(=O)N[C@H](Cc2c[nH]cn2)C(=O)N[C@H]1Cc1c[nH]cn1		0.3 µM	Active	Active											
O=C(O)CCCCC1CCSS1 (stereo unspecified)					Active	Active	Active	inactive	inactive	inactive	Active	Active	inactive	inactive	Active
